Legend:
Type in all cases: functional
Streptococcus pneumoniae [1] = experiment: Antimicrobial activity against Streptococcus pneumoniae isolate 1055 by agar dilution method
Streptococcus pneumoniae [2] = experiment: Antimicrobial activity against Streptococcus pneumoniae 11 by time-kill analysis
Method in brief: (§1)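 Time-kill in cation-adjusted Mueller-Hinton broth with 5% lysed horse blood; inocula 5 × 105 to 5 × 10^6 CFU/ml; drugs at MIC, 2× and 4× MIC; 35°C shaking water bath; viable counts at 0, 3, 6, 12, 24 h. Bactericidal = ≥3 log10 CFU/ml (99.9%) drop from original inoculum; 90%/99%/99.9% killing scored per strain.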

Streptococcus pneumoniae [3] = experiment: Antimicrobial activity against Streptococcus pneumoniae isolate 2880 by agar dilution method
Method in brief: (§2)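 Agar dilution MIC on Mueller-Hinton agar with 5% sheep blood, inocula 10^4 CFU/spot; amoxicillin-clavulanate combined 1:2; S. pneumoniae ATCC 49619 quality control each run.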

Streptococcus pneumoniae [4] = experiment: Antimicrobial activity against Streptococcus pneumoniae isolate 37 by agar dilution method; method in brief: as §2
Streptococcus pneumoniae [5] = experiment: Antimicrobial activity against Streptococcus pneumoniae isolate 1147 by agar dilution method; method in brief: as §2
Streptococcus pneumoniae [6] = experiment: Antimicrobial activity against Streptococcus pneumoniae isolate 3791 by agar dilution method; method in brief: as §2
Streptococcus pneumoniae [7] = experiment: Antimicrobial activity against Streptococcus pneumoniae 4 by time-kill analysis; method in brief: as §1
Streptococcus pneumoniae [8] = experiment: Antimicrobial activity against Streptococcus pneumoniae isolate 3681 by agar dilution method; method in brief: as §2
Streptococcus pneumoniae [9] = experiment: Antimicrobial activity against Streptococcus pneumoniae isolate 24 by agar dilution method
Streptococcus pneumoniae [10] = experiment: Antimicrobial activity against Streptococcus pneumoniae 5 by time-kill analysis
Method in brief: as §1, with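 “12 and” for “12,”, “if” for “=”, “reduction” for “drop”, “90% and 99%” for “90%/99%/99.9%”, “also scored.” for “scored per strain.”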

Streptococcus pneumoniae [11] = experiment: Antimicrobial activity against Streptococcus pneumoniae isolate 1564 by agar dilution method
Streptococcus pneumoniae [12] = experiment: Antimicrobial activity against Streptococcus pneumoniae 1 by time-kill analysis
Method in brief: as §1, with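 “12 and” for “12,”, “if” for “=”, “reduction” for “drop”, “90% and 99%” for “90%/99%/99.9%”, “also scored.” for “scored per strain.”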

Streptococcus pneumoniae [13] = experiment: Antimicrobial activity against Streptococcus pneumoniae 7 by time-kill analysis; method in brief: as §1
Streptococcus pneumoniae [14] = experiment: Antimicrobial activity against Streptococcus pneumoniae isolate 1146 by agar dilution method; method in brief: as §2
Streptococcus pneumoniae [15] = experiment: Antimicrobial activity against Streptococcus pneumoniae isolate 2688 by agar dilution method; method in brief: as §2
Streptococcus pneumoniae [16] = experiment: Antimicrobial activity against penicillin-intermediate Streptococcus pneumoniae by agar dilution method
Streptococcus pneumoniae [17] = experiment: Antimicrobial activity against Streptococcus pneumoniae isolate 1384 by agar dilution method; method in brief: as §2
Streptococcus pneumoniae [18] = experiment: Antimicrobial activity against Streptococcus pneumoniae isolate 3412 by agar dilution method; method in brief: as §2
Streptococcus pneumoniae [19] = experiment: Antimicrobial activity against Streptococcus pneumoniae 2 by time-kill analysis; method in brief: as §1
Streptococcus pneumoniae [20] = experiment: Antimicrobial activity against Streptococcus pneumoniae 10 by time-kill analysis; method in brief: as §1
Streptococcus pneumoniae [21] = experiment: Antimicrobial activity against Streptococcus pneumoniae isolate 33 by agar dilution method; method in brief: as §2
Streptococcus pneumoniae [22] = experiment: Antimicrobial activity against Streptococcus pneumoniae isolate 3275 by agar dilution method; method in brief: as §2
Streptococcus pneumoniae [23] = experiment: Antimicrobial activity against Streptococcus pneumoniae isolate 1394 by agar dilution method
Streptococcus pneumoniae [24] = experiment: Antimicrobial activity against Streptococcus pneumoniae 8 by time-kill analysis; method in brief: as §1
Streptococcus pneumoniae [25] = experiment: Antimicrobial activity against Streptococcus pneumoniae isolate 3374 by agar dilution method; method in brief: as §2
Streptococcus pneumoniae [26] = experiment: Antimicrobial activity against Streptococcus pneumoniae isolate 2617 by agar dilution method; method in brief: as §2
Streptococcus pneumoniae [27] = experiment: Antimicrobial activity against Streptococcus pneumoniae isolate 3282 by agar dilution method
Streptococcus pneumoniae [28] = experiment: Antimicrobial activity against Streptococcus pneumoniae isolate 3263 by agar dilution method
Streptococcus pneumoniae [29] = experiment: Antimicrobial activity against penicillin-resistant Streptococcus pneumoniae by agar dilution method; method in brief: as §2
Streptococcus pneumoniae [30] = experiment: Antimicrobial activity against Streptococcus pneumoniae isolate 4747 by agar dilution method; method in brief: as §2
Streptococcus pneumoniae [31] = experiment: Antimicrobial activity against Streptococcus pneumoniae isolate 3587 by agar dilution method
Streptococcus pneumoniae [32] = experiment: Antimicrobial activity against Streptococcus pneumoniae 12 by time-kill analysis; method in brief: as §1
Streptococcus pneumoniae [33] = experiment: Antimicrobial activity against Streptococcus pneumoniae isolate 3260 by agar dilution method
Streptococcus pneumoniae [34] = experiment: Antimicrobial activity against Streptococcus pneumoniae isolate 1397 by agar dilution method; method in brief: as §2
Streptococcus pneumoniae [35] = experiment: Antimicrobial activity against Streptococcus pneumoniae 3 by time-kill analysis; method in brief: as §1
Streptococcus pneumoniae [36] = experiment: Antimicrobial activity against Streptococcus pneumoniae 19A by agar dilution method; method in brief: as §2
Streptococcus pneumoniae [37] = experiment: Antimicrobial activity against Streptococcus pneumoniae isolate 3458 by agar dilution method
Streptococcus pneumoniae [38] = experiment: Antimicrobial activity against Streptococcus pneumoniae isolate 4755 by agar dilution method; method in brief: as §2
Streptococcus pneumoniae [39] = experiment: Antimicrobial activity against Streptococcus pneumoniae isolate 1424 by agar dilution method; method in brief: as §2
Streptococcus pneumoniae [40] = experiment: Antimicrobial activity against penicillin-susceptible Streptococcus pneumoniae by agar dilution method
Streptococcus pneumoniae [41] = experiment: Antimicrobial activity against Streptococcus pneumoniae 6 by time-kill analysis; method in brief: as §1
Streptococcus pneumoniae [42] = experiment: Antimicrobial activity against Streptococcus pneumoniae isolate 2686 by agar dilution method; method in brief: as §2
Streptococcus pneumoniae [43] = experiment: Antimicrobial activity against Streptococcus pneumoniae isolate 3455 by agar dilution method
Streptococcus pneumoniae [44] = experiment: Antimicrobial activity against Streptococcus pneumoniae 9 by time-kill analysis
Method in brief: as §1, with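 “12 and” for “12,”, “if” for “=”, “reduction” for “drop”, “90% and 99%” for “90%/99%/99.9%”, “also scored.” for “scored per strain.”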

Streptococcus pneumoniae [45] = experiment: Antimicrobial activity against Streptococcus pneumoniae isolate 3481 by agar dilution method; method in brief: as §2
Streptococcus pneumoniae [46] = experiment: Antimicrobial activity against Streptococcus pneumoniae isolate 3346 by agar dilution method
Streptococcus pneumoniae [47] = experiment: Antimicrobial activity against Streptococcus pneumoniae isolate 2874 by agar dilution method; method in brief: as §2

O=C(O)c1cn(C2CC2)c2cc(N3CCNCC3)c(F)cc2c1=O [CIPROFLOXACIN]
32 µg/mL: MIC (Streptococcus pneumoniae [1]) | MIC (Streptococcus pneumoniae [5]) | MIC (Streptococcus pneumoniae [14])
16 µg/mL: MIC (Streptococcus pneumoniae [7])
1 µg/mL: MIC (Streptococcus pneumoniae [2]) | MIC (Streptococcus pneumoniae [3]) | MIC (Streptococcus pneumoniae [4]) | MIC (Streptococcus pneumoniae [6]) | MIC (Streptococcus pneumoniae [8]) | MIC (Streptococcus pneumoniae [9]) | MIC (Streptococcus pneumoniae [10]) | MIC (Streptococcus pneumoniae [11]) | MIC (Streptococcus pneumoniae [13]) | MIC (Streptococcus pneumoniae [15])
> 32 µg/mL: MIC (Streptococcus pneumoniae [12])

C[C@@H](O)[C@H]1C(=O)N2C(C(=O)O)=C(SCCNC=N)C[C@H]12 [IMIPENEM ANHYDROUS]
0.03 µg/mL: MIC50 (Streptococcus pneumoniae [16]) | MIC (Streptococcus pneumoniae [20]) | MIC (Streptococcus pneumoniae [22]) | MIC (Streptococcus pneumoniae [41]) | MIC (Streptococcus pneumoniae [44])
0.004 µg/mL: MIC (Streptococcus pneumoniae [19]) | MIC (Streptococcus pneumoniae [12])
0.008 µg/mL: MIC50 (Streptococcus pneumoniae [40]) | MIC90 (Streptococcus pneumoniae [40])
0.25 µg/mL: MIC (Streptococcus pneumoniae [1]) | MIC (Streptococcus pneumoniae [2]) | MIC (Streptococcus pneumoniae [3]) | MIC (Streptococcus pneumoniae [4]) | MIC (Streptococcus pneumoniae [7]) | MIC (Streptococcus pneumoniae [23]) | MIC (Streptococcus pneumoniae [24]) | MIC50 (Streptococcus pneumoniae [29]) | MIC90 (Streptococcus pneumoniae [29]) | MIC (Streptococcus pneumoniae [9]) | MIC (Streptococcus pneumoniae [32]) | MIC (Streptococcus pneumoniae [33]) | MIC (Streptococcus pneumoniae [34]) | MIC (Streptococcus pneumoniae [39]) | MIC (Streptococcus pneumoniae [42]) | MIC (Streptococcus pneumoniae [15]) | MIC (Streptococcus pneumoniae [46]) | MIC (Streptococcus pneumoniae [47])
0.125 µg/mL: MIC90 (Streptococcus pneumoniae [16]) | MIC (Streptococcus pneumoniae [17]) | MIC (Streptococcus pneumoniae [18]) | MIC (Streptococcus pneumoniae [6]) | MIC (Streptococcus pneumoniae [25]) | MIC (Streptococcus pneumoniae [26]) | MIC (Streptococcus pneumoniae [8]) | MIC (Streptococcus pneumoniae [27]) | MIC (Streptococcus pneumoniae [30]) | MIC (Streptococcus pneumoniae [31]) | MIC (Streptococcus pneumoniae [11]) | MIC (Streptococcus pneumoniae [38]) | MIC (Streptococcus pneumoniae [45])
0.5 µg/mL: MIC (Streptococcus pneumoniae [21]) | MIC (Streptococcus pneumoniae [5]) | MIC (Streptococcus pneumoniae [10]) | MIC50 (Streptococcus pneumoniae [36]) | MIC90 (Streptococcus pneumoniae [36]) | MIC (Streptococcus pneumoniae [37]) | MIC (Streptococcus pneumoniae [43]) | MIC (Streptococcus pneumoniae [13]) | MIC (Streptococcus pneumoniae [14])
0.06 µg/mL: MIC (Streptococcus pneumoniae [28]) | MIC (Streptococcus pneumoniae [35])

CC[C@H]1OC(=O)[C@H](C)[C@@H](O[C@H]2C[C@@](C)(OC)[C@@H](O)[C@H](C)O2)[C@H](C)[C@@H](O[C@@H]2O[C@H](C)C[C@H](N(C)C)[C@H]2O)[C@](C)(O)C[C@@H](C)CN(C)[C@H](C)[C@@H](O)[C@]1(C)O [AZITHROMYCIN]
0.06 µg/mL: MIC (Streptococcus pneumoniae [19]) | MIC (Streptococcus pneumoniae [7]) | MIC (Streptococcus pneumoniae [41]) | MIC (Streptococcus pneumoniae [44])
2 µg/mL: MIC50 (Streptococcus pneumoniae [16]) | MIC (Streptococcus pneumoniae [5]) | MIC50 (Streptococcus pneumoniae [40]) | MIC (Streptococcus pneumoniae [14])
> 64 µg/mL: MIC90 (Streptococcus pneumoniae [16]) | MIC (Streptococcus pneumoniae [17]) | MIC (Streptococcus pneumoniae [1]) | MIC (Streptococcus pneumoniae [18]) | MIC (Streptococcus pneumoniae [2]) | MIC (Streptococcus pneumoniae [3]) | MIC (Streptococcus pneumoniae [4]) | MIC (Streptococcus pneumoniae [6]) | MIC (Streptococcus pneumoniae [22]) | MIC (Streptococcus pneumoniae [23]) | MIC (Streptococcus pneumoniae [25]) | MIC (Streptococcus pneumoniae [27]) | MIC (Streptococcus pneumoniae [28]) | MIC (Streptococcus pneumoniae [30]) | MIC (Streptococcus pneumoniae [9]) | MIC (Streptococcus pneumoniae [31]) | MIC (Streptococcus pneumoniae [33]) | MIC (Streptococcus pneumoniae [10]) | MIC (Streptococcus pneumoniae [34]) | MIC50 (Streptococcus pneumoniae [36]) | MIC90 (Streptococcus pneumoniae [36]) | MIC (Streptococcus pneumoniae [37]) | MIC (Streptococcus pneumoniae [11]) | MIC (Streptococcus pneumoniae [38]) | MIC (Streptococcus pneumoniae [39]) | MIC90 (Streptococcus pneumoniae [40]) | MIC (Streptococcus pneumoniae [42]) | MIC (Streptococcus pneumoniae [43]) | MIC (Streptococcus pneumoniae [12]) | MIC (Streptococcus pneumoniae [13]) | MIC (Streptococcus pneumoniae [45]) | MIC (Streptococcus pneumoniae [15]) | MIC (Streptococcus pneumoniae [46]) | MIC (Streptococcus pneumoniae [47])
0.12 µg/mL: MIC (Streptococcus pneumoniae [32])
4 µg/mL: MIC (Streptococcus pneumoniae [24]) | MIC (Streptococcus pneumoniae [35])
0.125 µg/mL: MIC (Streptococcus pneumoniae [21]) | MIC (Streptococcus pneumoniae [26]) | MIC (Streptococcus pneumoniae [8]) | MIC50 (Streptococcus pneumoniae [29])
0.03 µg/mL: MIC (Streptococcus pneumoniae [20])

CC[C@H]1OC(=O)[C@H](C)C(=O)[C@H](C)[C@@H](O[C@@H]2O[C@H](C)C[C@H](N(C)C)[C@H]2O)[C@](C)(OC)C[C@@H](C)C(=O)[C@H](C)[C@H]2N(CCCCn3cnc(-c4cccnc4)c3)C(=O)O[C@]12C [TELITHROMYCIN]
0.016 µg/mL: MIC (Streptococcus pneumoniae [32])
0.004 µg/mL: MIC (Streptococcus pneumoniae [41])
0.008 µg/mL: MIC (Streptococcus pneumoniae [19]) | MIC (Streptococcus pneumoniae [20]) | MIC (Streptococcus pneumoniae [7]) | MIC (Streptococcus pneumoniae [44])
0.03 µg/mL: MIC (Streptococcus pneumoniae [2]) | MIC (Streptococcus pneumoniae [12])
0.06 µg/mL: MIC (Streptococcus pneumoniae [13])
0.12 µg/mL: MIC (Streptococcus pneumoniae [24]) | MIC (Streptococcus pneumoniae [10]) | MIC (Streptococcus pneumoniae [35])

Source: ChEMBL document CHEMBL1649446, “Comparative antipneumococcal activities of sulopenem and other drugs” (2009)
